According to ChEMBL document CHEMBL1121917, “Structure--activity relationships in a broad-spectrum anthelmintic series. Acid chloride phenylhydrazones. 1. Aryl substitutions and chloride variations” (1981):

Columns and labels:
Ovis aries [1] = experiment: Percent reduction in Trichuris eggs per gram, after treatment with 200 mg/kg dose of compound perorally in sheep; assay type: functional, Egg; conditions: dose 100 mg/kg; route oral; in the assay text read “100 mg/kg” for “200 mg/kg”
Outline: (§1)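 Naturally parasitized lambs, dosed orally either with a suspension by stomach tube or with finely ground compound in gelatin capsules by balling gun. Activity was scored by the clinical test method, meaning a significant fall in helminth egg counts after treatment.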

Ovis aries [2] = experiment: Percent reduction in Oesophagostomum eggs per gram, after treatment with 200 mg/kg dose of compound perorally in sheep; assay type: functional, Egg; conditions: dose 100 mg/kg; route oral; in the assay text read “100 mg/kg” for “200 mg/kg”
Outline: (§2)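 Naturally parasitized lambs were dosed orally at the stated mg/kg. Dosing was either as a suspension of finely ground compound by stomach tube, or as ground compound weighed into gelatin capsules and given by balling gun. Activity was scored by the clinical test method: the decrease in posttreatment helminth eggs per gram.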

Ovis aries [3] = experiment: Percent reduction in Haemonchus eggs per gram, after treatment with 200 mg/kg dose of compound perorally in sheep; assay type: functional, Egg; conditions: dose 100 mg/kg; route oral; in the assay text read “100 mg/kg” for “200 mg/kg”; outline: as §2
Mus musculus [4] = species: Mus musculus; experiment: Percent clearance of Hymenolepis nana from mouse after oral treatment of 0.45 mg/mouse/day; assay type: functional
Outline: (§3)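 Mice naturally carrying Syphacia obvelata were experimentally infected with Nematospiroides dubius and Hymenolepis nana, then grouped after a 2-week prepatency. Finely ground compound was suspended in aqueous 0.10% carboxymethylcellulose, 0.04% polysorbate 80 and 0.0042% polyparaben, and 0.1 mL was given orally by cannula once daily for 4 days to five mice. Necropsy followed 2 days later, scoring presence or absence of each parasite. Control clearance was subtracted from the treated clearance.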

Mus musculus [5] = species: Mus musculus; experiment: Percent clearance of Nematospiroides dubius from mouse after oral treatment of 0.45 mg/mouse/day; assay type: functional; outline: as §3
Ovis aries [6] = experiment: Percent reduction in Nematodirus eggs per gram, after treatment with 200 mg/kg dose of compound perorally in sheep; assay type: functional, Egg; conditions: route oral; outline: as §2
Canis familiaris [7] = species: Canis familiaris; experiment: Percent reduction in Uncinaria eggs per gram, after oral treatment of 100 mg/dog dose of compound in a single treatment; assay type: functional, Canis lupus familiaris, Egg
Outline: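 Dogs naturally infected with Toxascaris leonina were experimentally infected with mixed Ancylostoma caninum and Uncinaria stenocephala larvae. Finely ground compound was given orally in gelatin capsules. Three egg count determinations were made before and three after treatment in each experiment.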

Ovis aries [8] = experiment: Percent reduction in Nematodirus eggs per gram, after treatment with 100 mg/kg dose of compound perorally in sheep; assay type: functional, Egg; conditions: route oral; outline: as §2
Ovis aries [9] = experiment: Percent reduction in Oesophagostomum eggs per gram, after treatment with 100 mg/kg dose of compound perorally in sheep; assay type: functional, Egg; conditions: route oral; outline: as §2
Ovis aries [10] = experiment: Percent reduction in Trichostrongylus eggs per gram, after treatment with 100 mg/kg dose of compound perorally in sheep; assay type: functional, Egg; conditions: route oral; outline: as §1
Mus musculus [11] = species: Mus musculus; experiment: Percent clearance of Nematospiroides dubius from mouse after oral treatment of 7.5 mg/mouse/day; assay type: functional; outline: as §3
Ovis aries [12] = experiment: Percent reduction in Strongyloides eggs per gram, after treatment with 100 mg/kg dose of compound perorally in sheep; assay type: functional, Egg; conditions: route oral; outline: as §1
Ovis aries [13] = experiment: Percent reduction in Ostertagia eggs per gram, after treatment with 100 mg/kg dose of compound perorally in sheep; assay type: functional, Egg; conditions: route oral; outline: as §2
Ovis aries [14] = experiment: Percent reduction in Moniezia eggs per gram, after treatment with 100 mg/kg dose of compound perorally in sheep; assay type: functional, Egg; conditions: route oral; outline: as §2
Ovis aries [15] = experiment: Percent reduction in Trichuris eggs per gram, after treatment with 100 mg/kg dose of compound perorally in sheep; assay type: functional, Egg; conditions: route oral; outline: as §1
Canis familiaris [16] = species: Canis familiaris; experiment: Percent reduction in Ancylostoma eggs per gram, after oral treatment of 100 mg/dog dose of compound in a single treatment; assay type: functional, Canis lupus familiaris, Egg
Outline: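 Dogs naturally infected with Toxascaris leonina were experimentally infected with mixed Ancylostoma caninum and Uncinaria stenocephala larvae. Finely ground compound was given orally in gelatin capsules. Fecal egg counts were taken three times before and three times after treatment, and activity was taken as the fall in egg counts.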

Ovis aries [17] = experiment: Percent reduction in Haemonchus eggs per gram, after treatment with 100 mg/kg dose of compound perorally in sheep; assay type: functional, Egg; conditions: route oral
Outline: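 Naturally parasitized lambs received compound orally, either as the aqueous suspension by stomach tube or as finely ground powder in gelatin capsules by balling gun. Activity was judged by the clinical test method, as a significant decrease in posttreatment helminth egg counts.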

Cl/C(=N\Nc1ccccc1)c1ccccc1
Reduction (Ovis aries [1]): 0%
Reduction (Ovis aries [2]): 89%
Reduction (Ovis aries [3]): 87%
Parasite_Clearance (Mus musculus [4]): 40%
Parasite_Clearance (Mus musculus [5]): 100%
Reduction (Ovis aries [6]): 100%

O=[N+]([O-])c1ccc(N/N=C(\Cl)c2ccccc2)cc1
Reduction (Canis familiaris [7]): 0%
Reduction (Ovis aries [8]): 0%
Reduction (Ovis aries [9]): 0%
Reduction (Ovis aries [10]): 57%
Parasite_Clearance (Mus musculus [11]): 0%
Reduction (Ovis aries [12]): 58%
Reduction (Ovis aries [13]): 33%
Reduction (Ovis aries [14]): 100%
Reduction (Ovis aries [15]): 100%
Reduction (Canis familiaris [16]): 0%
Reduction (Ovis aries [17]): 0%
